Our source for the IC50 and Ratio values is ChEMBL document CHEMBL1135562, “Cyclic acid anhydrides as a new class of potent, selective and non-peptidic inhibitors of geranylgeranyl transferase” (Bioorg Med Chem Lett, 2002).

By IC50 is commonly meant the midpoint of a concentration-inhibition curve. The low end stands for greater potency in that assay, the high end for weaker potency in that assay.

For test [1], the target named is T1, Geranylgeranyl transferase type I (Homo sapiens, UniProt P49354+P53609). Briefly: In vitro inhibition of geranylgeranyl-protein transferase type-I. The class given is protein-complex assay. Summed up: (§1)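 Recombinant human GGPTase-I; substrate recombinant human H-Ras CVLL with [1-(n)-3H]geranylgeranylpyrophosphate (615 GBq/mmol). Activity is the [3H]geranylgeranyl transferred to Ras, measured by filter binding. IC50 is the concentration inhibiting specific activity by 50%, derived by non-linear regression fit to a dose–response curve.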

The target in test [2] is T2, Protein farnesyltransferase (Homo sapiens, UniProt P49354+P49356). Briefly: In vitro inhibition of farnesyl-protein transferase. The class given is protein-complex assay. In short, it runs like this:
(§2)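 Recombinant human FPTase; substrate recombinant human wild-type H-Ras with [1-(n)-3H]farnesylpyrophosphate (555 GBq/mmol). Enzyme activity is the [3H]farnesyl transferred to Ras, measured by filter binding. IC50 is the concentration giving 50% inhibition of specific activity, fitted by non-linear regression to a dose–response curve.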

Test [3] is described as follows: In vitro inhibition of geranylgeranyl-protein transferase type-II. Also on record: species or system Homo sapiens.
For test [4], the target named is T3, Protein farnesyl/geranylgeranyl transferase (Homo sapiens) (UniProt P49354+P49356+P53609). The experiment in a line: Ratio of human Farnesyltransferase to human Geranylgeranyl transferase type I activity as IC50; 166:252. In kind it is protein-complex assay.
Test [5] deals with T2, Protein farnesyltransferase. The experiment in a line: In vitro inhibition of Farnesyltransferase. The class given is protein-complex assay. Summed up:
as §2

In test [6] the target is T1, Geranylgeranyl transferase type I. Briefly: In vitro inhibition of Geranylgeranyl transferase type I. In kind it is protein-complex assay. Summed up:
as §1

Test [7] deals with T3, Protein farnesyl/geranylgeranyl transferase (Homo sapiens). Briefly: Ratio of human Farnesyltransferase to human Geranylgeranyl transferase type I activity as IC50; 900:500. The class given is protein-complex assay.

For `CC(C)CCCC(C)CCCC(C)CCCC1=CCC2C(=O)OC(=O)C2C1` (configuration not stated), the values for the 50% inhibitory concentration (IC50) in test [1] and in test [2] were 20.8 µM and over 1000 µM, respectively.
As for `COC(=O)C1CC=C(CCCC(C)CCCC(C)CCCC(C)C)CC1C(=O)OC` (configuration not stated), in test [1], the IC50 is over 1000 µM.
For the molecule `CCCCCCCCCCCCCC/C(C(=O)O)=C(\C)C(=O)O` [CHAETOMELLIC ACID A], the 50% inhibitory concentration (IC50) was 92 µM in test [1] and 34 µM in test [3].
As for `CC(C)=CCC/C(C)=C/CCC1=CCC2C(=O)OC(=O)C2C1` (configuration not stated) [listing 1 of 2 here], the IC50 amounted to 136 µM in test [1] and 190 µM in test [2].
Take `CC(C)=CCCC1=CCC2C(=O)OC(=O)C2C1` (configuration not stated): the results for the IC50 in test [1] and in test [2] were 40.2 µM and 449 µM, respectively.
The corresponding values for `CCCCCCCCC/C=C/CC(CC(=O)O)C(=O)O` (configuration not stated) are over 1000 µM and 402 µM.
Consider `CC(C)CCCC(C)CCCC(C)CCCC1=CCC(C(=O)O)C(C(=O)O)C1` (configuration not stated), for which the IC50 in test [1] and in test [2] was over 1000 µM throughout.
Consider `C=C1CC(=O)OC1=O` [ITACONIC ANHYDRIDE], for which the IC50 in test [1] and in test [2] was over 1000 µM throughout.
Regarding `CCCCCCCCCCCCC(C(=O)O)C(C(=O)O)C(=O)O` (configuration not stated), in test [4], the Ratio was found to be 0.66.
For `CC(C)=CCCC1=CCC(C(=O)O)C(C(=O)O)C1` (configuration not stated), the IC50 in test [1] was 900 µM; in test [2], over 1000 µM.
The corresponding values for `CC(C)=CCC/C(C)=C/C=C1\CCC(C(=O)O)C(C(=O)O)C1` (configuration not stated) are 420 µM and over 1000 µM.
Take `CC(C)=CCC/C(C)=C/CCC1=CCC2C(=O)OC(=O)C2C1` (configuration not stated) [listing 2 of 2 here]: the IC50 in test [5] was 9 µM; in test [6] it was 503 µM.
For the molecule `CCCCCCCCCCCC(=O)OC(=O)CCCCCCCCCCC` [DODECANOIC ANHYDRIDE], the half-maximal inhibitory concentration (IC50) in test [1] was 229 µM; in test [2] it was 854 µM.
Regarding `COC(=O)C1CC=C(CCC=C(C)C)CC1C(=O)OC` (configuration not stated), the Ratio in test [7] turned out to be 1.8.
Take `CCCCCCCCC/C=C/CC1CC(=O)OC1=O` (configuration not stated): the values for the IC50 in test [1] and in test [2] were 401 µM and over 1000 µM, respectively.
